Reference: ChEMBL document CHEMBL2390912, “Aromatic glycosyl disulfide derivatives: evaluation of their inhibitory activities against Trypanosoma cruzi” (Bioorg Med Chem Lett, 2013)

Tests used:
[1] = tested on: Trypanosoma cruzi; assay: Trypanocidal activity against Trypanosoma cruzi Y trypomastigotes infected in human HeLa cells at 37 degC after 18 hrs by resazurin assay; type: functional, organism-based
How it was run: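 Tissue culture-derived trypomastigotes treated for 18 h at 37 °C. Read-out by fluorescence.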

[2] = tested on: Trypanosoma cruzi; assay: Trypanocidal activity against Trypanosoma cruzi Y trypomastigotes infected in human HeLa cells at 4 degC after 18 hrs by hemocytometric analysis; type: functional, organism-based

O=C(Cn1ccnc1[N+](=O)[O-])NCc1ccccc1 [BENZNIDAZOLE]
IC50 [1]: 25.6 µM
IC50 [2]: ≥ 500 µM
